Data published in ChEMBL document CHEMBL2321752, “A potent and highly efficacious Bcl-2/Bcl-xL inhibitor” (J Med Chem, 2013).

Tests used:
[1] = Cytotoxicity against human NCI-H146 cells assessed as growth inhibition after 4 days by WST assay; format: functional, cell-based; settings: NCI-H146, 96 h
[2] = target: Apoptosis regulator Bcl-2 (Homo sapiens, UniProt P10415); test: Binding affinity to BCL2 (unknown origin) after 2 hrs by fluorescence polarization assay
Procedure, shortened: (§1)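 Competitive FP binding assay. Preformed protein/fluorescent probe complexes were used at 1.5/1 nM for Bcl-2, 10/2 nM for Bcl-xL and 20/2 nM for Mcl-1. These were mixed with serially diluted inhibitor and shaken gently for 2 h at room temperature before millipolarization was read. IC50 came from nonlinear regression, and Ki was calculated from IC50.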

[3] = target: Bcl-2-like protein 1 (Homo sapiens, UniProt Q07817); test: Binding affinity to BCL-XL (unknown origin) after 2 hrs by fluorescence polarization assay; procedure, shortened: as §1
Chain of Bcl-2-like protein 1 (Q07817 whole entry): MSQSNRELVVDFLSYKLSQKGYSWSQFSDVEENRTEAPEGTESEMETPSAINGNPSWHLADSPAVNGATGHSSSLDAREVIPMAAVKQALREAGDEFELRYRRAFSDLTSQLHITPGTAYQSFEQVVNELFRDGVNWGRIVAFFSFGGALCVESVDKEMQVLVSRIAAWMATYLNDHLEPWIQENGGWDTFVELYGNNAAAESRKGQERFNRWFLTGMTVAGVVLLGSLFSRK

Chain of Apoptosis regulator Bcl-2 (P10415 whole entry): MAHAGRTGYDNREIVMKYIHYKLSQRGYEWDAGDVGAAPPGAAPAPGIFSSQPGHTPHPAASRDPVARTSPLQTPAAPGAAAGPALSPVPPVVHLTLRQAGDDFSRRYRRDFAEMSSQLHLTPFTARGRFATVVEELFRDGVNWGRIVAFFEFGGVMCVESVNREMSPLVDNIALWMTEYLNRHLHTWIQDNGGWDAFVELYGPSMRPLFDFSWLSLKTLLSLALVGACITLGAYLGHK

IC50 [2] [µM] | IC50 [3] [µM] | SMILES | IC50 [1] [µM]
0.26 | 0.012 | Cc1c(Cl)c(-c2cccc(N3CCN(c4ccc(NS(=O)(=O)c5ccc(N[C@H](CCN(C)C)CSc6ccccc6)c([N+](=O)[O-])c5)cc4)CC3)c2)c(-c2ccc(Cl)cc2)n1C | > 1
0.0037 | 0.0059 | CN(C)CC[C@H](CSc1ccccc1)Nc1ccc(S(=O)(=O)Nc2ccc(N3CCN(c4cccc(-c5c(-c6ccc(Cl)cc6)nn(C)c5C(=O)O)c4)CC3)cc2)cc1[N+](=O)[O-] | 0.541
0.0015 | 0.0047 | CN(C)CC[C@H](CSc1ccccc1)Nc1ccc(S(=O)(=O)Nc2ccc(N3CCN(c4cccc(-c5c(C(=O)O)c(Cl)n(C)c5-c5ccc(Cl)cc5)c4)CC3)cc2)cc1[N+](=O)[O-] | 0.1
0.0011 | 0.006 | CN(C)CC[C@H](CSc1ccccc1)Nc1ccc(S(=O)(=O)Nc2ccc(N3CCN(c4cccc(-c5c(C(=O)O)c(C(F)(F)F)n(C)c5-c5ccc(Cl)cc5)c4)CC3)cc2)cc1[N+](=O)[O-] | 0.496
0.019 | 0.014 | Cc1c(C(N)=O)c(-c2cccc(N3CCN(c4ccc(NS(=O)(=O)c5ccc(N[C@H](CCN(C)C)CSc6ccccc6)c([N+](=O)[O-])c5)cc4)CC3)c2)c(-c2ccc(Cl)cc2)n1C | 0.245
0.0071 | 0.0061 | CN(C)CC[C@H](CSc1ccccc1)Nc1ccc(S(=O)(=O)Nc2ccc(N3CCN(c4cccc(-c5c(C(=O)O)nn(C)c5-c5ccc(Cl)cc5)c4)CC3)cc2)cc1[N+](=O)[O-] | > 1
0.0013 |  | Cc1c(C(=O)O)c(-c2cccc(N3CCN(c4ccc(NS(=O)(=O)c5ccc(N[C@H](CCN(C)C)CSc6ccccc6)c([N+](=O)[O-])c5)cc4)CC3)c2)c(-c2ccc(Cl)cc2)n1C | 
0.002 |  | CCn1c(C)c(C(=O)O)c(-c2cccc(N3CCN(c4ccc(NS(=O)(=O)c5ccc(N[C@H](CCN(C)C)CSc6ccccc6)c([N+](=O)[O-])c5)cc4)CC3)c2)c1-c1ccc(Cl)cc1 | 

The remaining lines, values behind:

SMILES | IC50 [2] [µM] | IC50 [3] [µM] | IC50 [1] [µM]
Cc1c(C(=O)NS(C)(=O)=O)c(-c2cccc(N3CCN(c4ccc(NS(=O)(=O)c5ccc(N[C@H](CCN(C)C)CSc6ccccc6)c([N+](=O)[O-])c5)cc4)CC3)c2)c(-c2ccc(Cl)cc2)n1C | 0.0009 |  | 0.038
CN(C)CC[C@H](CSc1ccccc1)Nc1ccc(S(=O)(=O)Nc2ccc(N3CCN(c4cccc(-c5cncn5-c5ccc(Cl)cc5)c4)CC3)cc2)cc1[N+](=O)[O-] | 0.046 | 0.018 | > 10
CN(C)CC[C@H](CSc1ccccc1)Nc1ccc(S(=O)(=O)Nc2ccc(N3CCN(c4cccc(-c5c(C(=O)NS(C)(=O)=O)ncn5-c5ccc(Cl)cc5)c4)CC3)cc2)cc1[N+](=O)[O-] | 0.0038 | 0.0083 | > 1
CCCCn1c(C)c(C(=O)O)c(-c2cccc(N3CCN(c4ccc(NS(=O)(=O)c5ccc(N[C@H](CCN(C)C)CSc6ccccc6)c([N+](=O)[O-])c5)cc4)CC3)c2)c1-c1ccc(Cl)cc1 | 0.023 | 0.016 | 0.067
CN(C)CC[C@H](CSc1ccccc1)Nc1ccc(S(=O)(=O)Nc2ccc(N3CCN(c4cccc(-c5c(C(=O)NS(C)(=O)=O)cnn5-c5ccc(Cl)cc5)c4)CC3)cc2)cc1[N+](=O)[O-] | 0.0054 | 0.005 | > 1
Cc1c(C#N)c(-c2cccc(N3CCN(c4ccc(NS(=O)(=O)c5ccc(N[C@H](CCN(C)C)CSc6ccccc6)c([N+](=O)[O-])c5)cc4)CC3)c2)c(-c2ccc(Cl)cc2)n1C | 0.017 | 0.0045 | 0.491
Cc1c(C(=O)N[C@H]2C[C@@](C)(O)C2)c(-c2cccc(N3CCN(c4ccc(NS(=O)(=O)c5ccc(N[C@H](CCN(C)C)CSc6ccccc6)c([N+](=O)[O-])c5)cc4)CC3)c2)c(-c2ccc(Cl)cc2)n1C | 0.0075 | 0.015 | 0.012
Cc1cc(-c2cccc(N3CCN(c4ccc(NS(=O)(=O)c5ccc(N[C@H](CCN(C)C)CSc6ccccc6)c([N+](=O)[O-])c5)cc4)CC3)c2)c(-c2ccc(Cl)cc2)n1C |  |  | > 10
